Data from ChEMBL document CHEMBL2424605, “Discovery of novel (1S)-(-)-verbenone derivatives with anti-oxidant and anti-ischemic effects” (Bioorg Med Chem Lett, 2013).
Active and inactive are the calls of the source. The calls are words filed in the database; no cut-off is given here.

Legend:
[1] = Cytotoxicity against Sprague-Dawley rat cortical neurons assessed as cell viability at 10 uM by LDH assay; details: cortical neurone
[2] = Antioxidant activity assessed as AAPH-induced free radical scavenging activity at 25 uM preincubated for 30 mins followed by AAPH induction measured every 5 mins for 9 hrs by ORAC assay relative to vehicle-treated control; format: functional
In short: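 ORAC: area under the fluorescence decay curve (netAUC) expressed as fold change relative to vehicle control. Mean ± SEM, N = 12; trolox included as reference.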

[3] = tested on: Radical scavenging activity; assay: Antioxidant activity assessed as inhibition of DPPH-induced free radical generation at 80 uM after 30 mins relative to control; format: functional
In short: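 DPPH scavenging given as % inhibition of DPPH absorbance, with values derived from a standard dose–response curve of vitamin C (0–500 µM). Mean ± SEM, N = 9.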

Cortical neurone [4] = assay: Anti-excitotoxic activity in Sprague-Dawley rat cortical neurons assessed as reduction of NMDA-evoked neuronal injury at 10 uM incubated for 30 mins prior to NMDA induction and maintained during NMDA induction for 15 mins measured after 9 hrs; format: functional
In short: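 Rat cortical neurons exposed to NMDA for 15 min, then incubated 9 h. Compound or MK801 (10 µM) added 30 min before and kept during NMDA. Injury scored as % inhibition of LDH release, given as median with interquartile range; N = 9–18.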

Cortical neurone [5] = assay: (§1) Anti-ischemic activity in Sprague-Dawley rat cortical neurons assessed as reduction of oxygen-glucose deprivation/reoxygenation-induced neuronal injury at 10 uM incubated for 30 mins prior to induction of oxygen-glucose deprivation and maintained during entire period of oxygen-glucose deprivation/reoxygenation measured after 9 hrs by LDH assay; format: functional
In short: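 Rat cortical neurons given 90 min oxygen-glucose deprivation, then 9 h reoxygenation. Compound, MK801 or trolox (10 µM or indicated concentrations) applied 30 min before OGD and kept through OGD/R. Neuronal injury read by LDH assay; mean ± SEM, N = 24.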

Cortical neurone [6] = assay: as §1, with “deprivation-induced intracellular oxidative stress” for “deprivation/reoxygenation-induced neuronal injury”, “1 hr” for “9 hrs”, “H2DCFDA staining-based […] microscopic analysis” for “LDH assay”; format: functional, cell-based
In short: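 Neurons pretreated 30 min before 90 min OGD, with treatment kept through reoxygenation. H2DCFDA loaded 1 h after reoxygenation; intracellular oxidative stress read as rise in fluorescence intensity 2 h later by imaging.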

[7] = tested on: Radical scavenging activity; assay: Antioxidant activity assessed as inhibition of DPPH-induced free radical generation at 1 to 500 uM after 30 mins relative to control; format: functional
Cortical neurone [8] = assay: Anti-excitotoxic activity in Sprague-Dawley rat cortical neurons assessed as inhibition of NMDA-induced intracellular calcium uptake at 10 uM incubated for 30 mins prior to NMDA induction measured after 50 secs by fluo-3 AM staining-based […] microscopic analysis; format: functional, cell-based
In short: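 Cultured rat cortical neurons loaded with Fluo-3 AM for 30 min with or without 10 µM compound, then exposed to NMDA. Intracellular free Ca2+ read 50 s after NMDA as fold change in integrated fluorescence density of Ca2+-bound Fluo-3 over basal. Median, interquartile range and min–max reported; N = 4–5; compared with NMDA-treated group.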

SMILES | Activity [1] | fold change (FC) [2] | inhibition [3] | Activity (Cortical neurone [4]) | Activity (Cortical neurone [5]) | Activity (Cortical neurone [6]) | inhibition [7] [%] | inhibition (Cortical neurone [8])
COc1ccc(/C=C/C2=CC(=O)[C@H]3C[C@@H]2C3(C)C)cc1 | Non-toxic | 2.64 | inactive |  |  |  |  | 
CC1(C)[C@@H]2C[C@H]1C(/C=C/c1ccccc1O)=CC2=O | Non-toxic | 6.84 | 4.64% |  |  |  |  | 
CC1=CC(=O)[C@H]2C[C@@H]1C2(C)C [LEVOVERBENONE] | Non-toxic | 1.19 | inactive |  |  |  |  | 
C[C@]12N[C@H](Cc3ccccc31)c1ccccc12 [DIZOCILPINE] | Non-toxic |  |  | Active | Active |  |  | 
CC1(C)[C@@H]2C[C@H]1C(/C=C/c1ccc(-n3cccc3)cc1)=CC2=O | Non-toxic | 6.81 | inactive |  |  |  |  | 
CC1(C)[C@@H]2C[C@H]1C(/C=C/c1ccc(O)c(Br)c1)=CC2=O | Non-toxic | 11.6 | 29.4% |  |  |  |  | 
CC1(C)[C@@H]2C[C@H]1C(/C=C/c1cccc(O)c1)=CC2=O | Non-toxic | 5.11 | inactive |  |  |  |  | 
CC1(C)[C@@H]2C[C@H]1C(/C=C/c1ccc(O)cc1)=CC2=O | Non-toxic | 10.7 | 19.1% | Active | Active | inactive |  | 
COc1cc(O)ccc1/C=C/C1=CC(=O)[C@H]2C[C@@H]1C2(C)C | Non-toxic | 7.37 | 38.1% |  |  |  |  | 
CC1(C)[C@@H]2C[C@H]1C(/C=C/c1ccccn1)=CC2=O | Non-toxic | 1.63 | inactive | Active |  |  |  | 
CC1(C)[C@@H]2C[C@H]1C(/C=C/c1ccc(F)cc1)=CC2=O | Non-toxic | 1.81 | inactive |  |  |  |  | 
COc1ccc(/C=C/C2=CC(=O)[C@H]3C[C@@H]2C3(C)C)cc1OC | Non-toxic | 2.73 | inactive |  |  |  |  | 
CC1(C)[C@@H]2C[C@H]1C(/C=C/c1cccnc1)=CC2=O | Non-toxic | 1.59 | inactive |  |  |  |  | 
O=C1O[C@H]([C@@H](O)CO)C(O)=C1O |  |  |  |  |  |  | 74 | 
Cc1c(C)c2c(c(C)c1O)CCC(C)(C(=O)O)O2 (stereo not given) |  | 3.11 |  |  |  |  |  | 
CC1(C)[C@@H]2C[C@H]1C(/C=C/c1ccc(O)c(O)c1)=CC2=O | Non-toxic | 9.09 | 91.6% | Active | Active | Active |  | 
COc1cc(O)cc(OC)c1/C=C/C1=CC(=O)[C@H]2C[C@@H]1C2(C)C | Non-toxic | 11.5 | 55.8% |  |  |  |  | 
COc1ccc(/C=C/C2=CC(=O)[C@H]3C[C@@H]2C3(C)C)c(O)c1 | Non-toxic | 9.48 | 51.2% | Active |  |  |  | 
COc1cc(/C=C/C2=CC(=O)[C@H]3C[C@@H]2C3(C)C)cc(O)c1O [SP-8356] | Non-toxic | 6.86 | 83.6% | Active | Active | Active |  | Active
COc1ccc(OC)c(/C=C/C2=CC(=O)[C@H]3C[C@@H]2C3(C)C)c1 | Non-toxic | 2.25 | inactive |  |  |  |  | 
CC1(C)[C@@H]2C[C@H]1C(/C=C/c1ccncc1)=CC2=O | Non-toxic | 1.56 | inactive |  |  |  |  | 
CC1(C)[C@@H]2C[C@H]1C(/C=C/c1ccc(-c3ccccc3)cc1)=CC2=O | Non-toxic | 1.85 | inactive |  |  |  |  | 
CC1(C)[C@@H]2C[C@H]1C(/C=C/c1ccccc1)=CC2=O | Non-toxic | 1.92 | inactive |  |  |  |  | 
COc1cc(/C=C/C2=CC(=O)[C@H]3C[C@@H]2C3(C)C)cc(OC)c1 | Non-toxic | 3.14 | inactive |  |  |  |  | 
